Assays:
Format in all cases: binding
[1] = tested on: histone H3 combinatorial peptide library; experiment: on-bead 5,000-member combinatorial histone H3 library screen; settings: for occurrence of peptides with high methylation at H3K4 (me2/3) / occurrence of peptides with low methylation at H3K4 (K4unmod and K4me): PHD1-2 screen
Method in brief: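 One-bead-one-peptide H3 combinatorial library (5,000 members) incubated sequentially with GST-tagged PHD fingers, GST-specific primary antibody, biotinylated secondary antibody, then streptavidin-alkaline phosphatase for bead detection.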

[2] = tested on: unmodified histone H3 N-terminus (first eleven amino acids); experiment: Amplified Luminescent Proximity Homogeneous Assay; settings: 10 μM protein, only biotin- or only 6×His-peptide
Method in brief: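 Recombinant CHD5 PHD constructs and H3 (1-11) peptides carrying either a 6×His tag or biotin were diluted in StabilCoat buffer to final 10 μM protein and 1 μM peptide. Mixtures shaken 30 min at ambient temperature. Donor and acceptor beads added at 15 μg/mL each (working), then shaken 30 min in the dark. Emission read at 570/100 nm with ALPHA filters.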

[3] = tested on: histone H3 tail peptide (1-12); experiment: 1H,15N HSQC NMR titration with H3 peptide; settings: 0.1 mM 15N-labeled PHD1-2; H3 (1-12)
Method in brief: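 15N-labelled CHD5 PHD1-2 expressed in E. coli BL21(DE3) pLysS grown in 15NH4Cl minimal medium and induced with 0.5 mM IPTG. GST fusion purified on glutathione agarose and tag cleaved with PreScission protease. Buffer was 20 mM Tris pH 6.8, 150 mM NaCl, 3 mM DTT. 1H,15N HSQC spectra of 0.1 mM protein recorded at 600 MHz with increasing amounts of H3 (1-12) peptide.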

[4] = tested on: histone H3 N-terminus; experiment: overall signal intensity in histone peptide array / peptide screens; settings: both peptide screens; at the same molar concentrations
[5] = tested on: immobilized histone H3 (1-11); experiment: surface plasmon resonance
[6] = bivalent binding model (bivalent analyte), pH 7.5

B1: PHD1-2: tandem PHD-fingers of CHD5 (338-468), GST fusion in pGEX-KG; tag cleaved for SPR and NMR (protein)
chain: YETDHQDYCEVCQQGGEIILCDTCPRAYHLVCLDPELEKAPEGKWSCPHCEKEGIQWEPKDDDDEEEEGGCEEEEDDHMEFCRVCKDGGELLCCDACPSSYHLHCLNPPLPEIPNGEWLCPRCTCPPLKGK
modifications: left off: GST, end not stated, kept
[1]; H3K4unmod, MALDI-TOF identification
  occurrence of unmodified lysine-4 among positive beads: 44 out of 90
[1]; H3T3ph
  occurrence of H3T3 phosphorylation among positive beads: 0 out of 90
[1]; H3T6ph
  occurrence of H3T6 phosphorylation among positive beads: 0 out of 90
[1]; all peptides
  occurrence of peptides with high methylation at H3K4 (me2/3): 13%
  occurrence of peptides with low methylation at H3K4 (K4unmod and K4me): 74%
[1]; peptides also containing R2me2a or R2me2s
  occurrence of peptides with high methylation at H3K4 (me2/3): 6%
[1]; peptides only containing Rme2a/s at H3R2
  occurrence of peptides with low methylation at H3K4 (K4unmod and K4me): 91%
[2]
  ALPHA signal with either functionalized peptide alone: no signal above background
[3]
  binding events in NMR titration: two distinct binding events
[4]
  overall signal intensity compared to either domain alone: notably higher
[5]; 1:1 Langmuir model
  increase in affinity (lower Kd) compared with PHD1 and PHD2 alone: 4-11 fold
[5]; 1:1 Langmuir model, biotinylated H3 (1-11) on SA chip, pH 7.5
  off-rate kd: 0.00348 ± 5e-05 s⁻¹
[5]; [6]
  ka1: 324 ± 11 M⁻¹ s⁻¹
  ka2: 2.9×10^−5 ± 1×10^−6 1/RUs
  kd1: 0.120 ± 0.005 s⁻¹
  kd2: 0.00218 ± 3e-05 s⁻¹
[5]; last off-rate of PHD1-2 vs kd values of individual domains
  slower last off-rate (kd) compared with individual domains: 5-6 fold
